Source: ChEMBL document CHEMBL2390884, “Design, synthesis and antiproliferative activity studies of novel 1,2,3-triazole-dithiocarbamate-urea hybrids” (Eur J Med Chem, 2013)
The source made the active and inactive calls. The calls are words filed in the database; no cut-off is given here.

Experiments:
[1] = Cytotoxicity against human EC9706 cells after 72 hrs by MTT assay; assay type: functional, cell-based; conditions: EC9706, 72 h
[2] = system: MGC-803; assay: Cytotoxicity against human MGC803 cells after 72 hrs by MTT assay; assay type: functional, cell-based; conditions: MGC-803, 72 h
[3] = system: MCF7; assay: Cytotoxicity against human MCF7 cells after 72 hrs by MTT assay; assay type: functional, cell-based; conditions: MCF7, 72 h
[4] = system: SMMC-7721; assay: Cytotoxicity against human SMMC7721 cells after 72 hrs by MTT assay; assay type: functional, cell-based; conditions: SMMC-7721, 72 h
[5] = system: MGC-803; assay: Cell cycle arrest in human MGC803 cells assessed as accumulation at G2/M phase at 0.25 uM after 12 hrs by propidium iodide staining-based flow cytometry; assay type: functional
Summary of the method: (§1)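 Exponentially growing MGC-803 cells (5×10^5) treated at 0, 0.25, 0.5 or 1.0 µmol/L for 12 or 24 h; cells collected, fixed in ice-cold 70% ethanol, treated with buffer containing RNAse A and 0.1% Triton X-100, stained with PI; DNA content analysed by flow cytometry to give percentages of cells in G1, S and G2/M phases.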

[6] = system: MGC-803; assay: Cell cycle arrest in human MGC803 cells assessed as accumulation at G0/G1 phase at 0.5 uM after 12 hrs by propidium iodide staining-based flow cytometry; assay type: functional; summary of the method: as §1
[7] = system: MGC-803; assay: Cell cycle arrest in human MGC803 cells assessed as accumulation at S phase at 0.5 uM after 12 hrs by propidium iodide staining-based flow cytometry; assay type: functional; summary of the method: as §1
[8] = system: MGC-803; assay: Cell cycle arrest in human MGC803 cells assessed as accumulation at S phase at 1 uM after 24 hrs by propidium iodide staining-based flow cytometry; assay type: functional; summary of the method: as §1
[9] = system: MGC-803; assay: Cell cycle arrest in human MGC803 cells assessed as accumulation at G0/G1 phase at 0.5 uM after 24 hrs by propidium iodide staining-based flow cytometry; assay type: functional; summary of the method: as §1
[10] = system: MGC-803; assay: Cell cycle arrest in human MGC803 cells assessed as accumulation at G0/G1 phase at 1 uM after 12 hrs by propidium iodide staining-based flow cytometry; assay type: functional; summary of the method: as §1
[11] = system: MGC-803; assay: Cell cycle arrest in human MGC803 cells assessed as accumulation at S phase at 0.5 uM after 24 hrs by propidium iodide staining-based flow cytometry; assay type: functional; summary of the method: as §1
[12] = system: MGC-803; assay: Cell cycle arrest in human MGC803 cells assessed as accumulation at S phase at 0.25 uM after 12 hrs by propidium iodide staining-based flow cytometry; assay type: functional; summary of the method: as §1
[13] = system: MGC-803; assay: Induction of apoptosis in human MGC803 cells assessed as chromatin condensation at 0.25 to 1 uM after 12 hrs by Hoechst 33258 staining-based fluorescence microscopy; assay type: functional, cell-based
Summary of the method: (§2)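 MGC-803 cells seeded at 8×10^3 cells/well, treated 12 h at 0, 0.25, 0.5 or 1.0 µmol/L; cells collected, fixed, stained 20 min with Hoechst 33258, washed with PBS; nuclear shrinkage, chromatin condensation, intense fluorescence and fragmentation scored by fluorescence microscopy.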

[14] = system: HEK293; assay: Cytotoxicity against human HEK293 cells up to 55 uM after 72 hrs by MTT assay; assay type: cell-based; conditions: hek293, 72 h
Summary of the method: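 HEK293 cells seeded at 5×10^3 per well, grown 24 h at 37°C, then medium replaced with compound-containing medium over a concentration range; 72 h exposure; MTT (5 mg/mL stock) added for 4 h at 37°C, formazan dissolved in DMSO, absorbance read at 570 nm. Triplicate per concentration, experiment repeated three times.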

[15] = system: MGC-803; assay: Cell cycle arrest in human MGC803 cells assessed as reduction in S phase accumulation at 0.25 to 1 uM by propidium iodide staining-based flow cytometry; assay type: functional; conditions: TDE = time-dependent effect; summary of the method: as §1
[16] = system: MGC-803; assay: Induction of apoptosis in human MGC803 cells assessed as nuclear fragmentation at 0.25 to 1 uM after 12 hrs by Hoechst 33258 staining-based fluorescence microscopy; assay type: functional, cell-based; summary of the method: as §2
[17] = system: MGC-803; assay: Cell cycle arrest in human MGC803 cells assessed as accumulation at S phase at 1 uM after 12 hrs by propidium iodide staining-based flow cytometry; assay type: functional; summary of the method: as §1
[18] = system: MGC-803; assay: Cell cycle arrest in human MGC803 cells assessed as reduction in G1 phase accumulation after 12 to 24 hrs by propidium iodide staining-based flow cytometry; assay type: functional; summary of the method: as §1
[19] = system: MGC-803; assay: Cell cycle arrest in human MGC803 cells assessed as accumulation at G0/G1 phase at 0.25 uM after 24 hrs by propidium iodide staining-based flow cytometry; assay type: functional; summary of the method: as §1
[20] = system: MGC-803; assay: Cell cycle arrest in human MGC803 cells assessed as accumulation at G0/G1 phase at 1 uM after 24 hrs by propidium iodide staining-based flow cytometry; assay type: functional; summary of the method: as §1
[21] = system: MGC-803; assay: Cell cycle arrest in human MGC803 cells assessed as accumulation at G2/M phase at 1 uM after 12 hrs by propidium iodide staining-based flow cytometry; assay type: functional; summary of the method: as §1
[22] = system: MGC-803; assay: Cell cycle arrest in human MGC803 cells assessed as accumulation at G2/M phase at 0.5 uM after 24 hrs by propidium iodide staining-based flow cytometry; assay type: functional; summary of the method: as §1
[23] = system: MGC-803; assay: Cell cycle arrest in human MGC803 cells assessed as accumulation at G2/M phase at 1 uM after 24 hrs by propidium iodide staining-based flow cytometry; assay type: functional; summary of the method: as §1
[24] = system: MGC-803; assay: Cell cycle arrest in human MGC803 cells assessed as accumulation at S phase at 0.25 uM after 24 hrs by propidium iodide staining-based flow cytometry; assay type: functional; summary of the method: as §1
[25] = system: MGC-803; assay: Cell cycle arrest in human MGC803 cells assessed as accumulation at G2/M phase at 0.5 uM after 12 hrs by propidium iodide staining-based flow cytometry; assay type: functional; summary of the method: as §1
[26] = system: MGC-803; assay: Cell cycle arrest in human MGC803 cells assessed as accumulation at G2/M phase after 12 to 24 hrs by propidium iodide staining-based flow cytometry; assay type: functional; summary of the method: as §1
[27] = system: MGC-803; assay: Cell cycle arrest in human MGC803 cells assessed as accumulation at G0/G1 phase at 0.25 uM after 12 hrs by propidium iodide staining-based flow cytometry; assay type: functional; summary of the method: as §1
[28] = system: MGC-803; assay: Induction of apoptosis in human MGC803 cells assessed as nuclear shrinkage at 0.25 to 1 uM after 12 hrs by Hoechst 33258 staining-based fluorescence microscopy; assay type: functional, cell-based; summary of the method: as §2
[29] = system: MGC-803; assay: Cell cycle arrest in human MGC803 cells assessed as reduction in G1 phase accumulation at 0.25 to 1 uM by propidium iodide staining-based flow cytometry; assay type: functional; conditions: TDE = time-dependent effect; summary of the method: as §1
[30] = system: MGC-803; assay: Cell cycle arrest in human MGC803 cells assessed as accumulation at G2/M phase at 0.25 to 1 uM by propidium iodide staining-based flow cytometry; assay type: functional; conditions: TDE = time-dependent effect; summary of the method: as §1
[31] = system: MGC-803; assay: Cell cycle arrest in human MGC803 cells assessed as accumulation at G2/M phase at 0.25 uM after 24 hrs by propidium iodide staining-based flow cytometry; assay type: functional; summary of the method: as §1
[32] = system: MGC-803; assay: Cell cycle arrest in human MGC803 cells assessed as reduction in S phase accumulation after 12 to 24 hrs by propidium iodide staining-based flow cytometry; assay type: functional; summary of the method: as §1

Work on `NC(=O)N1CCN(C(=S)SCc2cn(Cc3ccc(F)cc3)nn2)CC1` yielded an IC50 [1] of 62.7 µM, an IC50 [2] of 9.33 µM and an IC50 [3] of 22.1 µM. The IC50 [4] was over 128 µM.
Work on `O=C(NC1CCCCC1)N1CCN(C(=S)SCc2cn(Cc3ccccc3F)nn2)CC1` yielded an IC50 [1] of 84.9 µM, an IC50 [2] of 36.5 µM and an IC50 [3] of 85 µM. It also gave an IC50 [4] of over 128 µM.
For `O=C(NC1CCCCC1)N1CCN(C(=S)SCc2cn(Cc3ccc(F)cc3)nn2)CC1`, the IC50 [1] was over 128 µM, the IC50 [2] was over 128 µM and the IC50 [3] was over 128 µM. It also gave an IC50 [4] of over 128 µM.
In the case of `O=c1[nH]cc(F)c(=O)[nH]1` [FLUOROURACIL], the IC50 [1] is reported as 0.32 µM, the IC50 [2] is reported as 7.14 µM and the IC50 [3] is reported as 7.33 µM. It also gave an IC50 [4] of 26.7 µM.
Work on `CCN(C)C(=O)N1CCN(C(=S)SCc2cn(Cc3ccc(Cl)cc3)nn2)CC1` yielded an IC50 [1] of 17.7 µM, an IC50 [2] of 4.32 µM and an IC50 [3] of 14.7 µM. For the same molecule, the IC50 [4] was 38.2 µM.
For `NC(=O)N1CCN(C(=S)SCc2cn(Cc3ccccc3F)nn2)CC1`, the IC50 [1] was 43.1 µM, the IC50 [2] was 11.3 µM and the IC50 [3] was over 128 µM. It also gave an IC50 [4] of over 128 µM.
Work on `COc1cc(Cn2cc(CSC(=S)N3CCN(C(=O)NC(C)C)CC3)nn2)cc(OC)c1OC` yielded an IC50 [1] of over 128 µM, an IC50 [2] of over 128 µM and an IC50 [3] of over 128 µM. For the same molecule, the IC50 [4] was over 128 µM.
For `CCN(C)C(=O)N1CCN(C(=S)SCc2cn(Cc3ccc(C)cc3)nn2)CC1`, the IC50 [1] was 70.6 µM, the IC50 [2] was 8.27 µM and the IC50 [3] was 40.1 µM. It also gave an IC50 [4] of over 128 µM.
In the case of `Cc1ccc(Cn2cc(CSC(=S)N3CCN(C(=O)NC(C)C)CC3)nn2)cc1`, the IC50 [1] is reported as over 128 µM, the IC50 [2] is reported as 16.6 µM and the IC50 [3] is reported as 4.63 µM. It also gave an IC50 [4] of over 128 µM.
For `COc1ccc(Cn2cc(CSC(=S)N3CCN(C(=O)NC(C)C)CC3)nn2)cc1`, the IC50 [1] was over 128 µM, the IC50 [2] was 99.2 µM and the IC50 [3] was 19.6 µM. The IC50 [4] was over 128 µM.
With `CCN(C)C(=O)N1CCN(C(=S)SCc2cn(Cc3ccc(OC)cc3)nn2)CC1` the IC50 [1] was over 128 µM, the IC50 [2] was 87.9 µM and the IC50 [3] was 21.4 µM. It also gave an IC50 [4] of over 128 µM.
`COc1ccc(Cn2cc(CSC(=S)N3CCN(C(N)=O)CC3)nn2)cc1` gave an IC50 [1] of over 128 µM, an IC50 [2] of over 128 µM and an IC50 [3] of over 128 µM. For the same molecule, the IC50 [4] was over 128 µM.
With `CC(C)NC(=O)N1CCN(C(=S)SCc2cn(Cc3ccccc3F)nn2)CC1` the Activity [5] was 21.86%, the Activity [6] was 19.1% and the Activity [7] was 26.26%. It also gave an Activity [8] of 15.66%, an Activity [9] of 10.9% and an Activity [10] of 6.02%. The Activity [11] was 17.4%, the Activity [12] was 39.06% and the Activity [13] was “Active”. For the same molecule, the Activity [14] was “Non-toxic”, the Activity [15] was “tde” and the Activity [16] was “Active”. The Activity [17] was 39.11%, the Activity [18] was “Dose-dependent effect” and the Activity [19] was 31.47%. The IC50 [1] was 20.8 µM, the Activity [20] was 2.99% and the Activity [21] was 59.86%. For the same molecule, the Activity [22] was 68.71%, the Activity [23] was 74.95% and the IC50 [2] was 1.62 µM. The Activity [24] was 35.96%, the Activity [25] was 50.35% and the Activity [26] was “Dose-dependent effect”. The Activity [27] was 38.7%, the Activity [28] was “Active” and the Activity [29] was “tde”. For the same molecule, the IC50 [3] was 1.86 µM, the Activity [30] was “tde” and the Activity [31] was 32.93%. The Activity [32] was “Dose-dependent effect” and the IC50 [4] was 7.13 µM.
With `CCNC(=O)N1CCN(C(=S)SCc2cn(Cc3ccc(Cl)cc3)nn2)CC1` the IC50 [1] was over 128 µM, the IC50 [2] was 35.4 µM and the IC50 [3] was over 128 µM. It also gave an IC50 [4] of over 128 µM.
